From ChEMBL document CHEMBL3232936, “Synthesis, biological activity, distribution and membrane permeability of novel spiro-thiazines as potent neuroprotectors” (Eur J Med Chem, 2014)

Columns and labels:
[1] = Apparent permeability of the compound across phospholipid vesicle-based barrier; format: physicochemical; settings: not told
Procedure, shortened: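 Phospholipid vesicle-based barrier from egg phosphatidylcholine liposomes (6% w/v in phosphate buffer with 10% v/v ethanol), extruded onto 0.65 µm mixed cellulose ester filter inserts (0.33 cm²). Donor: compound in pH 7.4 phosphate buffer; acceptor: same buffer. Room temperature, no agitation, 12–24 h, inserts moved to fresh buffer. UV-absorbance read-out; Papp from steady-state flux under sink conditions; at least triplicate, mean ± SD.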

[2] = tested on: Brain; assay: Inhibition of glutamate-induced [45Ca2+] uptake in synaptosomes in rat brain cortex assessed as biological activity coefficients (K43/21) after 5 mins by scintillation counting relative to control; format: functional, subcellular; design: concentration or dose not given beside the values
Procedure, shortened: (§1)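 Synaptosomal P2 fraction from brain cortex of 8–11-day-old rats, suspended in buffer A (132 mM NaCl, 5 mM KCl, 5 mM HEPES, pH 7.4) and kept at 0 °C. Glutamate-stimulated 45Ca2+ uptake with test compound, 5 min at 37 °C. Stopped by GF/B filtration, three washes with cold buffer B (145 mM KCl, 10 mM Tris, 5 mM Trilon B), scintillation counting. Initial screen at 100 µM; concentration dependence followed when inhibition reached 50% or more. MK-801 positive control.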

[3] = Partition coefficient, log D of the compound in n-octanol-buffer at pH 7.4 by isothermal saturation method; format: physicochemical
Procedure, shortened: (§2)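 Isothermal saturation method at 25 °C, partitioning between n-octanol or n-hexane and phosphate buffer pH 7.4 (KH2PO4, Na2HPO4, NaCl, NaN3). Compound concentrations measured spectrophotometrically against calibration curves; coefficient taken as the ratio of concentration in the organic phase to that in buffer.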

[4] = Partition coefficient, log D of the compound in hexane-buffer at pH 7.4 by isothermal saturation method; format: physicochemical; procedure, shortened: as §2
[5] = tested on: Brain; assay: Inhibition of glutamate-induced [45Ca2+] uptake in synaptosomes in rat brain cortex after 5 mins by scintillation counting; format: functional, subcellular; procedure, shortened: as §1

Structure (SMILES) | Papp [1] [×10⁻⁶ cm/s] | Activity [2] [%] | logD [3] | logD [4] | IC50 [5] [µM]
Nc1ccc(NC2=NCCC3(CCCCC3)S2)cc1 | 2.04 | 115 | 1.88 | -0.52 | 
Cc1cccc(C(C)C)c1NC1=NCCC2(CCCCC2)S1 | 9.04 | 5.4 | 2.36 | 1.5 | 20.9
CC(=O)c1ccc(NC2=NCCC3(CCCCC3)S2)cc1 | 2.55 | 45.1 | 1.97 | 1.88 | 81.3
Cc1ccc(NC2=NCCC3(CCCCC3)S2)cc1 | 5.67 | 20.4 | 1.56 | 1.48 | 31.6
NC1=NCCC2(CCCCC2)S1 | 7.33 | 91.4 | 1.57 | 1.22 | 
Cc1ccc(NC2=NCCC3(CCCCC3)S2)cc1Cl | 23.9 | 45.9 | 2.44 | 0.91 | 89.1
Cc1cc(C)c(NC2=NCCC3(CCCCC3)S2)c(C)c1 | 11.3 | 2.6 | 2.05 | 1.48 | 9.3
CCc1cccc(CC)c1NC1=NCCC2(CCCCC2)S1 | 21.6 | 3.5 | 1.88 | 1.28 | 7.9
Clc1ccc(NC2=NCCC3(CCCCC3)S2)cc1Cl | 3.1 | 76.9 | 2.45 | 1.24 | 
CNC1=NCCC2(CCCCC2)S1 | 2.7 | 134 | 0.88 | 0.91 | 
Fc1ccc(NC2=NCCC3(CCCCC3)S2)cc1Cl | 7.36 | 81.5 | 2.03 | 0.95 | 
CCc1ccc(NC2=NCCC3(CCCCC3)S2)cc1 | 41 | 0 | 2.31 | 1.75 | 11.7
CCNC1=NCCC2(CCCCC2)S1 | 8.78 | 65.3 | 1.38 | 0.72 | 
Oc1ccc(NC2=NCCC3(CCCCC3)S2)cc1 | 1.72 | 73.5 | 1.96 |  | 
CC(C)c1ccc(NC2=NCCC3(CCCCC3)S2)cc1 | 15.7 | 0 | 1.57 | 1.45 | 6.2
COc1ccc(NC2=NCCC3(CCCCC3)S2)cc1 | 1.11 | 45.7 | 0.8 | 1.45 | 85.1
CC(=O)c1cccc(NC2=NCCC3(CCCCC3)S2)c1 | 74.7 | 67.3 | 2.37 | 1.31 | 
Brc1ccc(NC2=NCCC3(CCCCC3)S2)cc1 | 90.3 | 56.5 | 2.53 | 1.36 | 
O=C(NC1=NCCC2(CCCCC2)S1)c1ccccc1 | 3.18 | 78.1 | 1.55 | 1.51 | 
FC(F)(F)c1ccc(NC2=NCCC3(CCCCC3)S2)cc1 | 3.06 | 42.1 | 2.18 | 1.31 | 77.6
Clc1ccc(NC2=NCCC3(CCCCC3)S2)cc1 | 27.8 | 12.7 | 2.5 | 1.34 | 35.5
c1ccc(NC2=NCCC3(CCCCC3)S2)cc1 | 1.81 | 33.2 | 1.02 | 1.69 | 63.1
